In one data set the test system is CYP3A4. The conditions noted are these: read-out: CYP3A4 inhibition IC50; in vitro; cited from earlier work.
For data set [1] the following is noted: cited from earlier work.
Data set [2] is classed as in vivo, human. The conditions noted are these: atovaquone/proguanil 250/100 mg alone; N = 16; mean ± SD. In a few lines: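 Healthy CYP2C19 *1/*1 subjects (PCR-genotyped) in a crossover design; acid reducer given orally once daily for 6 days at the approved maximum dose, then co-dosed with oral atovaquone/proguanil. Plasma sampled to 48 h, urine in 0–8, 8–24 and 24–48 h intervals, both assayed by HPLC-MS/MS. Non-compartmental analysis: t½ = ln2/λz, CL/F = dose/AUCinf, fe = 48-h urinary proguanil/dose.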

For data set [3] the following is noted: proguanil alone, previous study; cited from earlier work.
The conditions of data set [4]: cited from earlier work. This is another data set of the same source.
Data set [5] deals with T1, CYP2C19 (Homo sapiens, UniProt P33261). The data set is classed as in vivo. The settings on record: healthy CYP2C19 extensive metabolizers; 7 days of dosing.
For data set [6] the following is noted: at the therapeutic dose; cited from earlier work.
For data set [7], the target named is T1, CYP2C19. The conditions noted are these: read-out: CYP2C19 half-maximum inhibitory concentration (IC50); in vitro; cited from earlier work.

T1 sequence (P33261 whole entry): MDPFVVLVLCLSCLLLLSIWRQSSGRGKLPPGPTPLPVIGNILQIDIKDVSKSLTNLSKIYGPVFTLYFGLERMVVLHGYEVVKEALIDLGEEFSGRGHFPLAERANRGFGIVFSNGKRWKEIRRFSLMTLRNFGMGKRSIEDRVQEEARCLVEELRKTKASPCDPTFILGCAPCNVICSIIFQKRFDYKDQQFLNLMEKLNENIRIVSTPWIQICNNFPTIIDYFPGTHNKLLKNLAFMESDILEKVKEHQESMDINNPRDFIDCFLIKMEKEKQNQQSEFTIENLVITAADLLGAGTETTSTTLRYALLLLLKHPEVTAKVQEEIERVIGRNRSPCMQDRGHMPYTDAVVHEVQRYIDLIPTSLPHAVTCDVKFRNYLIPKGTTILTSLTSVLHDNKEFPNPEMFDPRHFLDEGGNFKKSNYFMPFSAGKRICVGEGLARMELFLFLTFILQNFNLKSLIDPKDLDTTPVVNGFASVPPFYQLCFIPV

With `O=C1C(O)=C([C@H]2CC[C@H](c3ccc(Cl)cc3)CC2)C(=O)c2ccccc21` [Atovaquone, atovaquone], in the data set with CYP3A4, the IC50 was […]. The “Excreted unchanged in the feces” value in data set [1] is recorded as ≥ 94%.
For the compound `CC1(C)N=C(N)N=C(N)N1c1ccc(Cl)cc1` [Cycloguanil, cycloguanil], the “Metabolic ratio (AUCinf of cycloguanil to AUCinf of proguanil)” value in data set [2] was determined as 0.35. Also, the “Metabolic ratio (cycloguanil-to-proguanil ratio)” value in data set [3] is on record as 0.84.
Turning to `[H]/N=C(\N/C(=N/[H])Nc1ccc(Cl)cc1)NC(C)C` [Proguanil, proguanil], the “Biopharmaceutical Classification System (BCS) class” value in data set [4] is listed as “class III”. Moreover, in data set [1], the “Fraction of the dose renally excreted” value is given as 40–60%.
For the compound `Cc1nc2c(O[C@H]3CCOc4cc(F)cc(F)c43)cc(C(=O)N(C)C)cc2[nH]1` [Tegoprazan, tegoprazan], the “Effect on CYP2C19 activity (conclusion from proguanil PK)” value on CYP2C19 [5] is reported as “neither an inhibitor nor an inducer of CYP2C19”. In addition, the “Unbound Cmax” value in data set [6] was “approximately 1.3 µM”.
For the compound `CNCc1cc(-c2ccccc2F)n(S(=O)(=O)c2cccnc2)c1` [Vonoprazan, vonoprazan], the IC50 on CYP2C19 [7] was 13 µM. Moreover, the “Unbound maximum plasma concentration (Cmax)” value in data set [6] is “approximately 0.01 µM”.
Take `Cc1c(OCC(F)(F)F)ccnc1C[S+]([O-])c1nc2ccccc2[nH]1` (stereo not drawn) [lansoprazole]: the “Biopharmaceutical Classification System (BCS) class” value in data set [4] is listed as “class II”.
As to `COc1ccc2[nH]c([S+]([O-])Cc3ncc(C)c(OC)c3C)nc2c1` (stereo not drawn) [omeprazole], the “Biopharmaceutical Classification System (BCS) class” value in data set [4] is given as “class II”.

The values above are taken from article PMC10085907 (Clinical Pharmacokinetics, 2023).
